Data taken from ChEMBL document CHEMBL4261553 (Medchemcomm, 2017).

Assays:
[1] = molecular target: 5-hydroxytryptamine receptor 2A (Homo sapiens, UniProt P28223); assay: Displacement of [3H]-ketanserin from human 5-HT2A receptor expressed in CHOK1 cell membranes after 60 mins by microbeta scintillation counting method; type: cell-based
[2] = molecular target: T1, 5-hydroxytryptamine receptor 1A (Homo sapiens, UniProt P08908); assay: Displacement of [3H]-8-OH-DPAT from human 5-HT1A receptor expressed in CHOK1 cell membranes after 60 mins by microbeta scintillation counting method
T1 sequence (P08908 whole entry): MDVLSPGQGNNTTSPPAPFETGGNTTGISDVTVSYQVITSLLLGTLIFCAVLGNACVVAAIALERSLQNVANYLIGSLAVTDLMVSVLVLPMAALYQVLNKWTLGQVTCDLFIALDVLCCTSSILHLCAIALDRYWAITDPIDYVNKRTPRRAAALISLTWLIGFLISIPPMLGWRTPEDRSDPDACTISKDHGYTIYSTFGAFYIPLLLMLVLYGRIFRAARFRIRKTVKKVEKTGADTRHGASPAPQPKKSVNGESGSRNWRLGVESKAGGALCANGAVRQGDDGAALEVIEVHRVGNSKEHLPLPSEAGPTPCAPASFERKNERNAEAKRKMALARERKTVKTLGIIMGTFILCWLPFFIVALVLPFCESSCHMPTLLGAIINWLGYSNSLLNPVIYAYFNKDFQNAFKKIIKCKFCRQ
How it was run: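 Membranes from CHO-K1 cells stably expressing human receptor, 10 µg protein/well, in 50 mM Tris pH 7.4 with 10 mM MgSO4, 0.5 mM EDTA, 0.1% ascorbic acid. Compounds at 6 concentrations, 10^-10 to 10^-5 M final, in duplicate; 27 °C. GF/C filtration, cold Tris washes. Ki by one-site fit and Cheng–Prusoff.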

Chain of 5-hydroxytryptamine receptor 2A (P28223 whole entry): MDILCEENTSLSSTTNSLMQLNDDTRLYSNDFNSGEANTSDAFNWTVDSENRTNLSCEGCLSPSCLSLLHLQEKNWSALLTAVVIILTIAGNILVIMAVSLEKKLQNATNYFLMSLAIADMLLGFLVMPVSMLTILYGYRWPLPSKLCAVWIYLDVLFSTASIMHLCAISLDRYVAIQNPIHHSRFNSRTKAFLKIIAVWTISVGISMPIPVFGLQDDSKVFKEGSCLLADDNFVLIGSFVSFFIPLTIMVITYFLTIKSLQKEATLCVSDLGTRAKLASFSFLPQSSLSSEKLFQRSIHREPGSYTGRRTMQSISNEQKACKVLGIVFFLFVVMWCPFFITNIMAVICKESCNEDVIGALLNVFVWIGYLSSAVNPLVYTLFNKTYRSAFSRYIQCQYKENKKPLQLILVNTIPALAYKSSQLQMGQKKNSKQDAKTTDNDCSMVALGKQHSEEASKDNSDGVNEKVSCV

COc1cccc(N2CCN(CCCCOc3c(C(C)=O)c(C)cc4oc(=O)cc(C)c34)CC2)c1
Ki [1]: 520 nM | Ki [2]: 15 nM

Cc1cc(OCCCN2CCN(c3ccccc3C#N)CC2)c2c(C)cc(=O)oc2c1
Ki [1]: 200 nM | Ki [2]: 3 nM

CC(=O)c1c(C)cc2oc(=O)cc(C)c2c1OCCCCN1CCN(c2cnccn2)CC1
Ki [1]: 2500 nM | Ki [2]: 4.8 nM

CC(=O)c1c(C)cc2oc(=O)cc(C)c2c1OCCCCN1CCN(c2ccncc2)CC1
Ki [1]: 1590 nM | Ki [2]: 308 nM

Cc1cc(OCCCN2CCN(c3cnccn3)CC2)c2c(C)cc(=O)oc2c1
Ki [1]: 4570 nM | Ki [2]: 186 nM

CC(=O)c1c(C)cc2oc(=O)cc(C)c2c1OCCCN1CCN(c2ccccc2F)CC1
Ki [1]: 28 nM | Ki [2]: 0.3 nM

Cc1cc(OCCCN2CCN(c3ccncc3)CC2)c2c(C)cc(=O)oc2c1
Ki [1]: > 5000 nM | Ki [2]: 450 nM

Cc1cc(OCCCCN2CCN(c3cnccn3)CC2)c2c(C)cc(=O)oc2c1
Ki [1]: 2300 nM | Ki [2]: 6.7 nM

Cc1cc(OCCCCN2CCN(c3cccc(Cl)c3Cl)CC2)c2c(C)cc(=O)oc2c1
Ki [1]: 167 nM | Ki [2]: 8 nM

Cc1cc(OCCCCN2CCN(c3ccc(Cl)cc3)CC2)c2c(C)cc(=O)oc2c1
Ki [1]: 465 nM | Ki [2]: 60 nM

Cc1cc(OCCCN2CCN(c3ccc([N+](=O)[O-])cc3)CC2)c2c(C)cc(=O)oc2c1
Ki [1]: > 10000 nM | Ki [2]: 1210 nM

Cc1cc(OCCCCN2CCN(c3ccc([N+](=O)[O-])cc3)CC2)c2c(C)cc(=O)oc2c1
Ki [1]: > 10000 nM | Ki [2]: 809 nM

CC(=O)c1c(C)cc2oc(=O)cc(C)c2c1OCCCN1CCN(c2ccccc2C#N)CC1
Ki [1]: 64 nM | Ki [2]: 0.3 nM

CC(=O)c1c(C)cc2oc(=O)cc(C)c2c1OCCCN1CCOCC1
Ki [1]: > 10000 nM | Ki [2]: 850 nM

CC(=O)c1c(C)cc2oc(=O)cc(C)c2c1OCCCN1CCN(c2cnccn2)CC1
Ki [1]: 3000 nM | Ki [2]: 11 nM

Cc1cc(OCCCN2CCN(c3cccc(Cl)c3Cl)CC2)c2c(C)cc(=O)oc2c1
Ki [1]: 42 nM | Ki [2]: 4 nM

CC(=O)c1c(C)cc2oc(=O)cc(C)c2c1OCCCN1CCN(c2ccc(Cl)cc2)CC1
Ki [1]: 4 nM | Ki [2]: 1.2 nM

COc1cccc(N2CCN(CCCOc3c(C(C)=O)c(C)cc4oc(=O)cc(C)c34)CC2)c1
Ki [1]: 48 nM | Ki [2]: 0.4 nM

Cc1cc(OCCCCN2CCN(c3ccncc3)CC2)c2c(C)cc(=O)oc2c1
Ki [1]: > 5000 nM | Ki [2]: 389 nM

Cc1cc(OCCCCN2CCOCC2)c2c(C)cc(=O)oc2c1
Ki [1]: > 10000 nM | Ki [2]: 3500 nM

CC(=O)c1c(C)cc2oc(=O)cc(C)c2c1OCCCCN1CCN(c2ccc([N+](=O)[O-])cc2)CC1
Ki [1]: 46 nM | Ki [2]: 33 nM

Cc1cc(OCCCCN2CCN(c3ccccc3C#N)CC2)c2c(C)cc(=O)oc2c1
Ki [1]: 112 nM | Ki [2]: 1.5 nM

Cc1cc(OCCCCN2CCN(c3ccccc3F)CC2)c2c(C)cc(=O)oc2c1
Ki [1]: 120 nM | Ki [2]: 1.7 nM

CC(=O)c1c(C)cc2oc(=O)cc(C)c2c1OCCCCN1CCOCC1
Ki [1]: 4460 nM | Ki [2]: 250 nM

COc1cccc(N2CCN(CCCOc3cc(C)cc4oc(=O)cc(C)c34)CC2)c1
Ki [1]: 106 nM | Ki [2]: 6 nM

Cc1cc(OCCCN2CCN(c3ccc(Cl)cc3)CC2)c2c(C)cc(=O)oc2c1
Ki [1]: 70 nM | Ki [2]: 161 nM

CC(=O)c1c(C)cc2oc(=O)cc(C)c2c1OCCCN1CCN(c2ccncc2)CC1
Ki [1]: > 10000 nM | Ki [2]: 154 nM

CC(=O)c1c(C)cc2oc(=O)cc(C)c2c1OCCCCN1CCN(c2ccccc2F)CC1
Ki [1]: 9 nM | Ki [2]: 0.7 nM

CC(=O)c1c(C)cc2oc(=O)cc(C)c2c1OCCCN1CCN(c2ccc([N+](=O)[O-])cc2)CC1
Ki [1]: 286 nM | Ki [2]: 159 nM

CC(=O)c1c(C)cc2oc(=O)cc(C)c2c1OCCCCN1CCN(c2ccc(Cl)cc2)CC1
Ki [1]: 1.7 nM | Ki [2]: 7 nM

CC(=O)c1c(C)cc2oc(=O)cc(C)c2c1OCCCCN1CCN(c2cccc(Cl)c2Cl)CC1
Ki [1]: 2650 nM | Ki [2]: 250 nM

COc1cccc(N2CCN(CCCCOc3cc(C)cc4oc(=O)cc(C)c34)CC2)c1
Ki [1]: 184 nM | Ki [2]: 1 nM

CC(=O)c1c(C)cc2oc(=O)cc(C)c2c1OCCCN1CCN(c2cccc(Cl)c2Cl)CC1
Ki [1]: 66 nM | Ki [2]: 0.4 nM

Cc1cc(OCCCN2CCOCC2)c2c(C)cc(=O)oc2c1
Ki [1]: > 10000 nM | Ki [2]: 1300 nM

Cc1cc(OCCCN2CCN(c3ccccc3F)CC2)c2c(C)cc(=O)oc2c1
Ki [1]: 55 nM | Ki [2]: 3 nM
